≈ marks a conversion by molar mass, not a printed value.
Tests used:
Candida parapsilosis = assay: Antifungal activity against Candida parapsilosis after 48 hrs by CLSI M27A3 broth microdilution method; assay type: functional; conditions: Lodderomyces parapsilosis
Method in brief: (§1)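 Yeasts were kept on Sabouraud dextrose agar and subcultured at 35 °C for at least 2 days. They were suspended in saline to McFarland 0.5 and diluted in RPMI. Ten successive dilutions were made from a 1.6 mg/mL DMSO stock per CLSI broth microdilution, then incubated at 37 °C for 48 h. Growth was read visually against a growth-control well, and MIC is the lowest concentration inhibiting growth.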

Geotrichum = assay: Antifungal activity against Geotrichum species after 48 hrs by CLSI M27A3 broth microdilution method; assay type: functional; method in brief: as §1
Papiliotrema laurentii = assay: Antifungal activity against Cryptococcus laurentii after 48 hrs by CLSI M27A3 broth microdilution method; assay type: functional; method in brief: as §1
Rhodotorula = assay: Antifungal activity against Rhodotorula species after 48 hrs by CLSI M27A3 broth microdilution method; assay type: functional; method in brief: as §1
Candida albicans = assay: Antifungal activity against Candida albicans after 48 hrs by CLSI M27A3 broth microdilution method; assay type: functional; method in brief: as §1
Trichosporon asahii = assay: Antifungal activity against Trichosporon asahii after 48 hrs by CLSI M27A3 broth microdilution method; assay type: functional; method in brief: as §1
[1] = system: Meyerozyma guilliermondii; assay: Antifungal activity against Candida guilliermondii after 48 hrs by CLSI M27A3 broth microdilution method; assay type: functional; method in brief: as §1
Vero [2] = assay: Cytotoxicity against African green monkey Vero cells at 12.3 ug/mL by neutral red dye uptake assay relative to control; assay type: cell-based; conditions: chlorocebus sabaeus
Method in brief: (§2)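 Vero cells (over 99% viable by trypan blue exclusion) were exposed to serial compound dilutions in E-MEM, with fresh E-MEM as negative control, for 72 h at 37 °C, 5% CO2. Cells were then given 3.3 mg/L neutral red for 2 h, and the dye was extracted with 50% ethanol/1% acetic acid. A540 was read, and viability was calculated as treated/control absorbance × 100.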

Vero [3] = assay: Cytotoxicity against African green monkey Vero cells at 25 ug/mL by neutral red dye uptake assay relative to control; assay type: cell-based; conditions: chlorocebus sabaeus; method in brief: as §2
Vero [4] = assay: Cytotoxicity against African green monkey Vero cells at 49 ug/mL by neutral red dye uptake assay relative to control; assay type: cell-based; conditions: chlorocebus sabaeus; method in brief: as §2
Vero [5] = assay: Cytotoxicity against African green monkey Vero cells at 98 ug/mL by neutral red dye uptake assay relative to control; assay type: cell-based; conditions: chlorocebus sabaeus; method in brief: as §2
Vero [6] = assay: Cytotoxicity against African green monkey Vero cells at 197 ug/mL by neutral red dye uptake assay relative to control; assay type: cell-based; conditions: chlorocebus sabaeus; method in brief: as §2
Vero [7] = assay: Cytotoxicity against African green monkey Vero cells at 394 ug/mL by neutral red dye uptake assay relative to control; assay type: cell-based; conditions: chlorocebus sabaeus; method in brief: as §2
Vero [8] = assay: Cytotoxicity against African green monkey Vero cells at 787 ug/mL by neutral red dye uptake assay relative to control; assay type: cell-based; conditions: chlorocebus sabaeus; method in brief: as §2
Vero [9] = assay: Cytotoxicity against African green monkey Vero cells at 1575 ug/mL by neutral red dye uptake assay relative to control; assay type: cell-based; conditions: chlorocebus sabaeus; method in brief: as §2
Vero [10] = assay: Cytotoxicity against African green monkey Vero cells at 3150 ug/mL by neutral red dye uptake assay relative to control; assay type: cell-based; conditions: chlorocebus sabaeus; method in brief: as §2

SMILES | MFC (Candida parapsilosis) [µg/mL] | MIC (Candida parapsilosis) [µg/mL] | MFC (Geotrichum) [µg/mL] | MIC (Geotrichum) [µg/mL] | MFC (Papiliotrema laurentii) [µg/mL] | MIC (Papiliotrema laurentii) [µg/mL] | MFC (Rhodotorula) [µg/mL] | MIC (Rhodotorula) [µg/mL] | MFC (Candida albicans) [µg/mL] | MIC (Candida albicans) [µg/mL] | MFC (Trichosporon asahii) [µg/mL] | MIC (Trichosporon asahii) [µg/mL] | MFC [1] [µg/mL] | MIC [1] [µg/mL] | Cell viability (Vero [2]) [%] | Cell viability (Vero [3]) [%] | Cell viability (Vero [4]) [%] | Cell viability (Vero [5]) [%] | Cell viability (Vero [6]) [%] | Cell viability (Vero [7]) [%] | other results
OC(Cn1cncn1)(Cn1cncn1)c1ccc(F)cc1F [FLUCONAZOLE] | 1 (≈ 3.27 µM) | 1 (≈ 3.27 µM) | 8 (≈ 26.1 µM) | 8 (≈ 26.1 µM) | 1 (≈ 3.27 µM) | 1 (≈ 3.27 µM) | 26.5 (≈ 86.5 µM) | 26.5 (≈ 86.5 µM) | 1 (≈ 3.27 µM) | 1 (≈ 3.27 µM) | 1 (≈ 3.27 µM) | 1 (≈ 3.27 µM) | 16 (≈ 52.2 µM) | 16 (≈ 52.2 µM) |  |  |  |  |  |  | 
Cc1ccc(C2SCC(=O)N2CCN2CCCCC2)cc1 (centres undefined) | 100 (≈ 328 µM) | 100 (≈ 328 µM) | 100 (≈ 328 µM) | 100 (≈ 328 µM) | 66 (≈ 217 µM) | 66 (≈ 217 µM) | 37.5 (≈ 123 µM) | 37.5 (≈ 123 µM) | 62 (≈ 204 µM) | 62 (≈ 204 µM) | 50 (≈ 164 µM) | 50 (≈ 164 µM) | 100 (≈ 328 µM) | 100 (≈ 328 µM) | 100 | 100 | 100 | 100 | 85 | 51 | Cell viability (Vero [8]): 17%; Cell viability (Vero [9]): 13%; Cell viability (Vero [10]): 12%
O=C1CSC(c2c(Cl)cccc2Cl)N1CCN1CCCCC1 (centres undefined) | 100 (≈ 278 µM) | 100 (≈ 278 µM) | 50 (≈ 139 µM) | 50 (≈ 139 µM) | 200 (≈ 557 µM) | 200 (≈ 557 µM) | 30 (≈ 83.5 µM) | 30 (≈ 83.5 µM) | 75 (≈ 209 µM) | 75 (≈ 209 µM) | 50 (≈ 139 µM) | 50 (≈ 139 µM) | 200 (≈ 557 µM) | 200 (≈ 557 µM) | 100 | 100 | 100 | 76 | 75 | 32 | Cell viability (Vero [8]): 11%; Cell viability (Vero [9]): 10%; Cell viability (Vero [10]): 7%
O=C1CSC(c2cccc(O)c2)N1CCN1CCCCC1 (centres undefined) | 67 (≈ 219 µM) | 67 (≈ 219 µM) | > 400 | > 400 | 100 (≈ 326 µM) | 100 (≈ 326 µM) | 33.5 (≈ 109 µM) | 33.5 (≈ 109 µM) | 81 (≈ 264 µM) | 81 (≈ 264 µM) | > 400 | > 400 | 100 (≈ 326 µM) | 100 (≈ 326 µM) | 100 | 100 | 100 | 100 | 100 | 100 | Cell viability (Vero [8]): 60%; Cell viability (Vero [9]): 13%; Cell viability (Vero [10]): 11%
O=C1CSC(c2ccc(Cl)cc2)N1CCN1CCCCC1 (centres undefined) | 100 (≈ 308 µM) | 100 (≈ 308 µM) | 50 (≈ 154 µM) | 50 (≈ 154 µM) | 100 (≈ 308 µM) | 100 (≈ 308 µM) | 50 (≈ 154 µM) | 50 (≈ 154 µM) | 62 (≈ 191 µM) | 62 (≈ 191 µM) | 50 (≈ 154 µM) | 50 (≈ 154 µM) | 100 (≈ 308 µM) | 100 (≈ 308 µM) | 90 | 84 | 84 | 74 | 68 | 28 | Cell viability (Vero [8]): 15%; Cell viability (Vero [9]): 13%; Cell viability (Vero [10]): 11%
O=C1CSC(c2ccccc2Cl)N1CCN1CCCCC1 (centres undefined) | 100 (≈ 308 µM) | 100 (≈ 308 µM) | 50 (≈ 154 µM) | 50 (≈ 154 µM) | 100 (≈ 308 µM) | 100 (≈ 308 µM) | 33 (≈ 102 µM) | 33 (≈ 102 µM) | 75 (≈ 231 µM) | 75 (≈ 231 µM) | 66.5 (≈ 205 µM) | 66.5 (≈ 205 µM) | 100 (≈ 308 µM) | 100 (≈ 308 µM) | 100 | 100 | 100 | 94 | 71 | 31 | Cell viability (Vero [8]): 38%; Cell viability (Vero [9]): 16%; Cell viability (Vero [10]): 22%
O=C1CSC(c2ccccc2F)N1CCN1CCCCC1 (centres undefined) | 100 (≈ 324 µM) | 100 (≈ 324 µM) | > 400 | > 400 | 100 (≈ 324 µM) | 100 (≈ 324 µM) | 36 (≈ 117 µM) | 36 (≈ 117 µM) | 100 (≈ 324 µM) | 100 (≈ 324 µM) | > 400 | > 400 | 133 (≈ 431 µM) | 133 (≈ 431 µM) | 100 | 100 | 95 | 82 | 65 | 45 | Cell viability (Vero [8]): 10%; Cell viability (Vero [9]): 10%; Cell viability (Vero [10]): 10%
O=C1CSC(c2ccc(O)cc2)N1CCN1CCCCC1 (centres undefined) | 100 (≈ 326 µM) | 100 (≈ 326 µM) | 50 (≈ 163 µM) | 50 (≈ 163 µM) | 100 (≈ 326 µM) | 100 (≈ 326 µM) | 25 (≈ 81.6 µM) | 25 (≈ 81.6 µM) | 100 (≈ 326 µM) | 100 (≈ 326 µM) | 50 (≈ 163 µM) | 50 (≈ 163 µM) | 100 (≈ 326 µM) | 100 (≈ 326 µM) | 100 | 100 | 96 | 94 | 87 | 76 | Cell viability (Vero [8]): 57%; Cell viability (Vero [9]): 12%; Cell viability (Vero [10]): 10%
O=C1CSC(c2cccc(F)c2)N1CCN1CCCCC1 (centres undefined) | 100 (≈ 324 µM) | 100 (≈ 324 µM) | > 400 | > 400 | 100 (≈ 324 µM) | 100 (≈ 324 µM) | 33.5 (≈ 109 µM) | 33.5 (≈ 109 µM) | 150 (≈ 486 µM) | 150 (≈ 486 µM) | > 400 | > 400 | 100 (≈ 324 µM) | 100 (≈ 324 µM) | 100 | 100 | 97 | 92 | 84 | 60 | Cell viability (Vero [8]): 27%; Cell viability (Vero [9]): 17%; Cell viability (Vero [10]): 13%
O=C1CSC(c2cccc(Cl)c2)N1CCN1CCCCC1 (centres undefined) | 100 (≈ 308 µM) | 100 (≈ 308 µM) | 50 (≈ 154 µM) | 50 (≈ 154 µM) | 100 (≈ 308 µM) | 100 (≈ 308 µM) | 25 (≈ 77 µM) | 25 (≈ 77 µM) | 62 (≈ 191 µM) | 62 (≈ 191 µM) | 100 (≈ 308 µM) | 100 (≈ 308 µM) | 100 (≈ 308 µM) | 100 (≈ 308 µM) | 100 | 100 | 100 | 100 | 77 | 45 | Cell viability (Vero [8]): 31%; Cell viability (Vero [9]): 20%; Cell viability (Vero [10]): 15%
O=C1CSC(c2ccc([N+](=O)[O-])cc2)N1CCN1CCCCC1 (centres undefined) | 100 (≈ 298 µM) | 100 (≈ 298 µM) | 50 (≈ 149 µM) | 50 (≈ 149 µM) | 100 (≈ 298 µM) | 100 (≈ 298 µM) | 30 (≈ 89.4 µM) | 30 (≈ 89.4 µM) | 62 (≈ 185 µM) | 62 (≈ 185 µM) | 100 (≈ 298 µM) | 100 (≈ 298 µM) | 100 (≈ 298 µM) | 100 (≈ 298 µM) | 100 | 100 | 100 | 87 | 72 | 66 | Cell viability (Vero [8]): 21%; Cell viability (Vero [9]): 15%; Cell viability (Vero [10]): 10%

— ChEMBL document CHEMBL2384952, “Synthesis, antifungal and cytotoxic activities of 2-aryl-3-((piperidin-1-yl)ethyl)thiazolidinones” (Eur J Med Chem, 2013)
